Assays:
[1] = biological target: T1, human recombinant GIVA cPLA2 (Homo sapiens, UniProt P47712); type: biochemical
T1 sequence (P47712 1-749): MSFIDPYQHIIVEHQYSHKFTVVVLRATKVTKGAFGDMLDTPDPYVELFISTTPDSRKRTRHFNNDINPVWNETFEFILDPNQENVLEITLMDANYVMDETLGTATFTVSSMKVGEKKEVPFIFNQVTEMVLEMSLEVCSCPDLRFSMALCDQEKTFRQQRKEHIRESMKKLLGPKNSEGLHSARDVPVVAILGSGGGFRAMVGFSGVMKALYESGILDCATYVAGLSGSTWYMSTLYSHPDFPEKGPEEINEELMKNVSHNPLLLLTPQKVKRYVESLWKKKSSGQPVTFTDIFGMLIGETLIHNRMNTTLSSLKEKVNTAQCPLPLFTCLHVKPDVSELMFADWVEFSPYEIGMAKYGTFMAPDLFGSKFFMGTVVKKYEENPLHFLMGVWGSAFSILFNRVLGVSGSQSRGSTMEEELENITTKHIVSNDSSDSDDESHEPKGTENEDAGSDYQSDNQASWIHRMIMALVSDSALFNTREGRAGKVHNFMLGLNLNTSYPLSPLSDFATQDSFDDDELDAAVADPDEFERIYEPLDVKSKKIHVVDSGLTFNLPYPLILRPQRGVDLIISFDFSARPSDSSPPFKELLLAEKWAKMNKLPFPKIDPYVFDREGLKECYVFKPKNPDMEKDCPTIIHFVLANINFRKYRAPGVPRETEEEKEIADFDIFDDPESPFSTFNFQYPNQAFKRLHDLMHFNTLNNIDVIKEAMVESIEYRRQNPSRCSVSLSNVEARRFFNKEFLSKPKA

[2] = plasma stability study; type: in vitro ADME; conditions: 37 °C, 1 mg/mL
How it was run: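 Test compound added to preheated human plasma (37 °C) at a final 1 mg/mL. Aliquots taken at 0, 15, 30 and 60 min, quenched with acetonitrile, vortexed and centrifuged 5 min. Supernatants analysed by LC-HRMS/MS (negative ESI, C18 column, acetonitrile/isopropanol–water gradient with 0.01% formic acid). Each sample run in triplicate. Percent remaining relative to initial concentration plotted against time.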

Molecule | parent compound in human plasma after 30 min [2] | inhibition of GIVA cPLA2 (in words) [1] | other results
CCCCOc1ccc(CCCCC(=O)C(=O)OCCCCC(=O)O)cc1 [Compound 25a, 5-((6-(4-Butoxyphenyl)-2-oxohexanoyl)oxy)pentanoic Acid] | not detectable |  | times less potent than 25b against GIVA cPLA2 [1]: 3 times
5-((6-(4-Butoxyphenyl)hexanoyl)oxy)pentanoic Acid [Compound 27b] |  | no inhibition | 
CCCCOc1ccc(CCCCC(=O)C(=O)O)cc1 [Compound 29, 6-(4-Butoxyphenyl)-2-oxohexanoic Acid] |  | very weak inhibition | 
CCCCCCOc1ccc(CCCCC(=O)C(=O)OCCCCC(=O)O)cc1 [Compound 25b, 5-((6-(4-(Hexyloxy)phenyl)-2-oxohexanoyl)oxy)pentanoic Acid] | not detectable |  | selectivity for GIVA cPLA2 over GVIA iPLA2 [1]: at least 500 fold; times more potent than 6 against GIVA cPLA2 [1]: 4 times
5-((6-(4-Butoxyphenyl)-2-fluorohexanoyl)oxy)pentanoic Acid [Compound 27a] |  | abolished the inhibitory potency | percent parent compound remaining after 1 h ([2]; human plasma, 1 h): ~100%

From article PMC6120731 (ACS Omega, 2018)
